Data published in publication PMC3205354 (Chemistry & biology, 2011).

Tests used:
[1] = test system: GST-fusion FAPP1 PH domain; assay: Liposome binding assay; set-up: species or system human; conditions: SUVs of POPC, POPE, POPS and PI (50:20:15:15); 20 mM MOPS, 100 mM KCl, pH 7.0
How it was run: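 GST-tagged FAPP1 PH expressed in E. coli BL21(DE3) and purified on glutathione Sepharose. Lipids dried from CHCl3:MeOH:H2O (65:25:4) were resuspended in MOPS/KCl buffer and extruded 19 times through a 1 µm membrane. Liposomes were pelleted at 25,000 × g for 20 min, resuspended, and incubated with protein (stock 1.7 µg/µl) for 1 hr at room temperature. They were re-pelleted, and pellet and supernatant were analysed by SDS-PAGE.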

FAPP1 PH domain [2] = target: T1, FAPP1 PH domain (Homo sapiens, UniProt Q9HB20); conditions: 5 mol% in monolayer; ref He, et al., 2011; cited from earlier work
T1 sequence (Q9HB20 1-99): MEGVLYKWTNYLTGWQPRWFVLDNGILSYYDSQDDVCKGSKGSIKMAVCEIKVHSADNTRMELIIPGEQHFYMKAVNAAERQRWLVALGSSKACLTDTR

FAPP1 PH domain [3] = target: T1, FAPP1 PH domain; assay: SPR equilibrium binding to lipid vesicles; conditions: read-out: Kd (SPR); POPC/POPE/PI (75:20:5) liposomes; 10 mM HEPES (pH 7.4), 160 mM KCl, 25°C
FAPP1 PH domain [4] = target: T1, FAPP1 PH domain; assay: NMR 1H,15N HSQC titration; format: binding; conditions: read-out: Kd (NMR); 25 mM Bis-Tris, 150 mM NaCl, pH 6.5, 25°C
How it was run: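 Human FAPP1 PH (aa 1–99), ¹⁵N-labeled, expressed in E. coli Rosetta (DE3) pLysS in ¹⁵NH₄Cl minimal medium (0.1 mM IPTG, room temperature, 6 hr). It was purified on Talon resin, His tag removed with thrombin, then size exclusion. HSQC spectra of 0.1–0.2 mM protein were recorded at 600 MHz with stepwise ligand addition. Normalized ¹H/¹⁵N shift changes were fitted against ligand and protein concentrations to give Kd.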

| SMILES | partitioning of GST-FAPP1 PH between supernatant and pelleted SUVs [1] | surface pressure (πc) (FAPP1 PH domain [2]) [mN/m] | Kd (FAPP1 PH domain [3]) [mM] | Kd (FAPP1 PH domain [4]) [mM] |
| --- | --- | --- | --- | --- |
| CCCCCCCCCCCCCCCC(=O)OC[C@H](COP(=O)(O)O[C@H]1[C@H](O)[C@@H](O)[C@H](OP(=O)(O)O)[C@@H](O)[C@H]1O)OC(=O)CCCCCCCCCCCCCCC [C16-PtdIns(4)P] | half of the protein associated with SUVs | 33 | 0.00046 | – |
| O=P(O)(O)OC1[C@@H](O)[C@@H](O)C(OP(=O)(O)O)[C@H](O)[C@H]1O (stereo partly shown) [Ins(1,4)P2, inositol 1,4-bisphosphate] | – | – | – | 20 |
